Assay results reported in ChEMBL document CHEMBL1122835, “Synthesis and pharmacology of the potent angiotensin-converting enzyme inhibitor N-[1(S)-(ethoxycarbonyl)-3-phenylpropyl]-(S)-alanyl-(S)-pyroglutamic acid” (J Med Chem, 1985).

Key:
Canis familiaris [1] = test: Effect on pressor response of angiotensin I in anesthetized dog, dose 0.1 mg/kg administered intravenously; format: functional, Canis lupus familiaris; details: route intravenous
Procedure, shortened: (§1)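 Mongrel dogs, 7.3–15.5 kg, anesthetized with barbital/pentobarbital iv, tracheotomized and vagotomized, n = 4. Cumulative iv doses in saline (0.2 mL/kg) spaced 30 min apart. AI and AII 1 μg/kg iv challenges given after each dose; the second pre-dose set served as control.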

Canis familiaris [2] = test: Effect on pressor response of angiotensin I in conscious dog at 60-65 min, dose 0.5 mg/kg administered orally; format: functional, Canis lupus familiaris; details: route oral
Procedure, shortened: (§2)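 Conscious fasted mongrel dogs of both sexes, 6.8–15.3 kg, with femoral cannulas. Drug given orally in 0.25% methylcellulose with 3% glycerin (2 mL/kg), n = 4 per dose. AI 0.3, AII 0.1 and NE 1 μg/kg iv challenges. The second pre-dose set served as control; response measured at 60–65 min post-dose.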

Canis familiaris [3] = test: Effect on pressor response of angiotensin II in anesthetized dog, dose 0.1 mg/kg administered intravenously; format: functional, Canis lupus familiaris; details: route intravenous; procedure, shortened: as §1
Canis familiaris [4] = test: Effect on pressor response of angiotensin II in conscious dog at 60-65 min, dose 1 mg/kg administered orally; format: functional, Canis lupus familiaris; details: route oral; procedure, shortened: as §2
Rattus norvegicus [5] = test: Effect on systolic blood pressure was determined in renal hypertensive rat, administered orally at a dose 100 mg/kg; format: functional, Artery; details: route oral
Procedure, shortened: (§3)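 Renal hypertensive rats were prepared by clipping the left renal artery (0.22-mm clip) in 4-week-old male CD rats and held 6 weeks. Overnight-fasted rats were dosed orally with aqueous solution (5 mL/kg), water as control. Tail-cuff systolic pressure and heart rate measured 2 h post-dose. ANOVA with Duncan's test; ED30 by linear regression.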

Rattus norvegicus [6] = test: Percent change was determined in bradykinin depressor response in anesthetized normotensive rat, administered intravenously at dose 0.010 mg/kg; format: functional; details: dose 0.01 mg/kg; route intravenous
Procedure, shortened: (§4)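 Male Charles River CD rats (380–500 g), pentobarbital Na 15 mg/kg plus barbital 220 mg/kg ip, tracheotomized, femoral artery/vein cannulated, kept at 37 °C. Control bradykinin 1 μg/kg iv depressor response, separate from angiotensin tests; drug iv in 0.9% saline (1 mL/kg, free base) 10 min later, Bk 5 min after each cumulative dose (0.0033–0.27 mg/kg). Maximum fall in arterial pressure versus control response; N = 8.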

Rattus norvegicus [7] = test: Percent change was determined in bradykinin depressor response in anesthetized normotensive rat, administered intravenously at dose 0.030 mg/kg; format: functional; details: dose 0.03 mg/kg; route intravenous; procedure, shortened: as §4
Rattus norvegicus [8] = test: Percent decrease in angiotensin I pressor response was measured in rat, administered intravenously at dose 0.030 mg/kg; format: functional; details: dose 0.03 mg/kg; route intravenous
Procedure, shortened: (§5)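 Anesthetized (pentobarbital Na 15 mg/kg + barbital 220 mg/kg ip), tracheotomized male Charles River CD rats, 380–500 g, femoral cannulas, heated board at 37 °C. Control pressor responses to angiotensin I 0.3 μg/kg then angiotensin II 0.1 μg/kg iv; drug iv in 0.9% saline (free base), AI and AII repeated at 5-min intervals, cumulative 0.01–0.81 mg/kg. Peak arterial pressure rise versus control.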

Rattus norvegicus [9] = test: Percent decrease in angiotensin I pressor response was measured in rat, administered intravenously at dose 0.27 mg/kg; format: functional; details: route intravenous; procedure, shortened: as §5
Rattus norvegicus [10] = test: Hypotensive activity was determined in low-sodium treated rat, dose 10 mg/kg administered orally at 5 hr; format: functional; details: route oral
Procedure, shortened: (§6)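 Male CD rats, 11 weeks old, kept on a sodium-deficient diet for 3 weeks and fasted overnight, were dosed orally with aqueous solutions (5 mL/kg), water as control. Systolic pressure measured by tail cuff at the stated post-dose time. ANOVA with Duncan's test.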

Rattus norvegicus [11] = test: Hypotensive activity was determined in low-sodium treated rat, dose 3 mg/kg administered orally at 2 hr; format: functional; details: route oral; procedure, shortened: as §6
Rattus norvegicus [12] = test: Hypotensive activity was determined in low-sodium treated rat, dose 30 mg/kg administered orally at 2 hr; format: functional; details: route oral; procedure, shortened: as §6
Rattus norvegicus [13] = test: Hypotensive activity was determined in low-sodium treated rat, dose 30 mg/kg administered orally at 5 hr; format: functional; details: route oral; procedure, shortened: as §6
Rattus norvegicus [14] = test: Hypotensive activity was determined in low-sodium treated rat, dose 3 mg/kg administered orally at 5 hr; format: functional; details: route oral; procedure, shortened: as §6
Rattus norvegicus [15] = test: Decrease in systolic blood pressure of Spontaneous Hypertensive Rats (SHR) pretreated with hydrochlorothiazide upon oral administration at 3 mm/kg; format: functional, Artery
Procedure, shortened: (§7)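 Male SHR, 13 weeks old, given HCTZ 25 mg/kg po in 0.25% methylcellulose daily for 3 days. Drug given orally in water (5 mL/kg) 1 h after the third dose. Tail-cuff systolic pressure and pulse-count heart rate taken 1.5 h later after 20 min warming at 38 °C. ANOVA with Duncan's test; ED30 by linear regression.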

Rattus norvegicus [16] = test: Decrease in systolic blood pressure of Spontaneous Hypertensive Rats (SHR) pretreated with hydrochlorothiazide upon oral administration at 30 mm/kg; format: functional, Artery; procedure, shortened: as §7
Rattus norvegicus [17] = species: Rattus norvegicus; test: Dose required to reduce systolic blood pressure by 30 mmHg; format: functional; details: Artery; procedure, shortened: as §7
Rattus norvegicus [18] = species: Rattus norvegicus; test: Dose required to reduce systolic blood pressure by 30 mmHg in renal hypertensive rat; format: functional; details: Artery; procedure, shortened: as §3
Rattus norvegicus [19] = test: Change in heart rate was determined at a dose 3 mg/kg; format: functional; procedure, shortened: as §7
Rattus norvegicus [20] = test: Change in heart rate was determined in renal hypertensive rat, administered orally at a dose 10 mg/kg; format: functional; details: route oral; procedure, shortened: as §3
Rattus norvegicus [21] = test: Change in heart rate was determined in renal hypertensive rat, administered orally at a dose 30 mg/kg; format: functional; details: route oral; procedure, shortened: as §3
Rattus norvegicus [22] = test: Change in heart rate was determined in renal hypertensive rat, administered orally at a dose 3 mg/kg; format: functional; details: route oral; procedure, shortened: as §3
Rattus norvegicus [23] = test: Effect on vasopressor response caused by angiotensin I (AI) in anesthetized normotensive rat, administered intravenously at dose 0.030 mg/kg; format: functional; details: dose 0.03 mg/kg; route intravenous
Procedure, shortened: (§8)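 Male Charles River CD rats, 380–500 g, anesthetized with pentobarbital Na 15 mg/kg plus barbital 220 mg/kg ip, held at 37 °C. Femoral artery pressure recorded. AI 0.3 μg/kg and AII 0.1 μg/kg given iv as challenges. Cumulative iv drug in saline, 0.01–0.81 mg/kg, each dose followed by AI/AII challenges at 5-min intervals. ED50 = 50% change from control response, by linear regression.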

Rattus norvegicus [24] = test: Effect on vasopressor response caused by angiotensin I (AI) in anesthetized normotensive rat, administered intravenously at dose 0.090 mg/kg; format: functional; details: dose 0.09 mg/kg; route intravenous; procedure, shortened: as §8
Rattus norvegicus [25] = test: Effect on vasopressor response caused by angiotensin I (AI) in anesthetized normotensive rat, administered intravenously at dose 0.27 mg/kg; format: functional; details: route intravenous; procedure, shortened: as §8
Rattus norvegicus [26] = test: Effect on vasopressor response caused by angiotensin I (AI) in anesthetized normotensive rat, administered intravenously at dose 0.81 mg/kg; format: functional; details: route intravenous; procedure, shortened: as §8
Rattus norvegicus [27] = test: Activity against the bradykinin Response in anesthetized normotensive rat, administered intravenously at dose 0.0033 mg/kg; format: functional; details: route intravenous
Procedure, shortened: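 Anesthetized (pentobarbital/barbital ip) male Charles River CD rats, 380–500 g, kept at 37 °C. Femoral artery blood pressure recorded. Control depressor response to bradykinin 1 μg/kg iv, then cumulative iv drug in 0.9% saline (1 mL/kg), 0.0033–0.27 mg/kg. Bk challenge 5 min after each dose. ED50 = dose giving a 50% change from control, by linear regression; N = 8.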

Rattus norvegicus [28] = test: Change in heart rate was determined at a dose 10 mg/kg; format: functional; procedure, shortened: as §7
Rattus norvegicus [29] = test: Effect on systolic blood pressure was determined in renal hypertensive rat, administered orally at a dose 3 mg/kg; format: functional, Artery; details: route oral; procedure, shortened: as §3

Compound: CCOC(=O)[C@H](CCc1ccccc1)N[C@@H](C)C(=O)N1C(=O)CC[C@H]1C(=O)O
- Blood pressure (Canis familiaris [1]): 60 mmHg
- Blood pressure (Canis familiaris [2]): 47 mmHg
- Blood pressure (Canis familiaris [3]): 64 mmHg
- Blood pressure (Canis familiaris [4]): 48 mmHg
- Activity (Rattus norvegicus [5]): 186 mmHg
- Change (Rattus norvegicus [6]): 61%
- Change (Rattus norvegicus [7]): 69%
- Decrease (Rattus norvegicus [8]): 19%
- Decrease (Rattus norvegicus [9]): 63%
- Activity (Rattus norvegicus [10]): 143 mmHg
- Activity (Rattus norvegicus [11]): 154 mmHg
- Activity (Rattus norvegicus [12]): 135 mmHg
- Activity (Rattus norvegicus [13]): 132 mmHg
- Activity (Rattus norvegicus [14]): 153 mmHg
- Blood pressure (Rattus norvegicus [15]): 211 mmHg
- Blood pressure (Rattus norvegicus [16]): 190 mmHg
- ED30 (Rattus norvegicus [17]): 3.5 mg/kg
- ED30 (Rattus norvegicus [18]): 5.9 mg/kg
- Heart rate (Rattus norvegicus [19]): 374 beats min-1
- Heart rate (Rattus norvegicus [20]): 438 beats min-1
- Heart rate (Rattus norvegicus [21]): 481 beats min-1
- Heart rate (Rattus norvegicus [22]): 460 beats min-1
- Response (Rattus norvegicus [23]): 39 mmHg
- Response (Rattus norvegicus [24]): 33 mmHg
- Response (Rattus norvegicus [25]): 18 mmHg
- Response (Rattus norvegicus [26]): 4 mmHg
- Response (Rattus norvegicus [27]): -44 mmHg
- Heart rate (Rattus norvegicus [28]): 369 beats min-1
- Activity (Rattus norvegicus [29]): 220 mmHg
